Marks after values point to notes of the source that are not given here.
Assay: Phase I safety and tolerability, weekly
Type: in vivo, human
Outline: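 Oral weekly dose escalation followed a 3+3 design (planned 90, 135, 200, 300mg, intermediate doses allowed), then a modified toxicity-probability-interval confirmation stage. A DLT was any drug-related CTCAE v3.0 ≥G4 hematological, ≥G3 febrile neutropenia or ≥G3 non-hematological toxicity. Safety visits, glucose, C-peptide and HbA1c monitoring followed a fixed schedule; AEs were graded by CTCAE v3.0.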

SMILES: NC1(c2ccc(-c3nc4ccn5c(=O)[nH]nc5c4cc3-c3ccccc3)cc2)CCC1 [MK-2206]
- Anorexia, number of AEs (90mg QW, G1, all cycles): 0 (0)
- Dermatitis acneiform, number of AEs (90mg QW, G1, all cycles): 0 (0)
- Diarrhea, number of AEs (90mg QW, G1, all cycles): 1 (1)
- Dry skin, number of AEs (90mg QW, G1, all cycles): 0 (0)
- Fatigue, number of AEs (90mg QW, G1, all cycles): 1 (1)
- Nausea, number of AEs (90mg QW, G1, all cycles): 0 (0)
- Pruritus, number of AEs (90mg QW, G1, all cycles): 0 (0)
- Rash (all rash terms collated), number of AEs (90mg QW, G1, all cycles): 0 (0)
- Stomatitis, number of AEs (90mg QW, G1, all cycles): 0 (0)
- Vomiting, number of AEs (90mg QW, G1, all cycles): 1 (1)
- Anorexia, number of AEs (90mg QW, G1, cycle 1): 0 (0)
- Dermatitis acneiform, number of AEs (90mg QW, G1, cycle 1): 0 (0)
- Diarrhea, number of AEs (90mg QW, G1, cycle 1): 1 (1)
- Dry skin, number of AEs (90mg QW, G1, cycle 1): 0 (0)
- Fatigue, number of AEs (90mg QW, G1, cycle 1): 1 (1)
- Nausea, number of AEs (90mg QW, G1, cycle 1): 0 (0)
- Pruritus, number of AEs (90mg QW, G1, cycle 1): 0 (0)
- Rash (all rash terms collated), number of AEs (90mg QW, G1, cycle 1): 0 (0)
- Stomatitis, number of AEs (90mg QW, G1, cycle 1): 0 (0)
- Vomiting, number of AEs (90mg QW, G1, cycle 1): 1 (1)
- Anorexia, number of AEs (135mg QW, G1, all cycles): 0 (0)
- Dermatitis acneiform, number of AEs (135mg QW, G1, all cycles): 1 (1)
- Diarrhea, number of AEs (135mg QW, G1, all cycles): 0 (0)
- Dry skin, number of AEs (135mg QW, G1, all cycles): 0 (0)
- Dysgeusia, number of AEs (135mg QW, G1, all cycles): 0 (0)
- Fatigue, number of AEs (135mg QW, G1, all cycles): 0 (0)
- Nausea, number of AEs (135mg QW, G1, all cycles): 0 (0)
- Pruritus, number of AEs (135mg QW, G1, all cycles): 1 (1)
- Rash (all rash terms collated), number of AEs (135mg QW, G1, all cycles): 1 (1)
- Stomatitis, number of AEs (135mg QW, G1, all cycles): 0 (0)
- Vomiting, number of AEs (135mg QW, G1, all cycles): 0 (0)
- Anorexia, number of AEs (135mg QW, G1, cycle 1): 0 (0)
- Dermatitis acneiform, number of AEs (135mg QW, G1, cycle 1): 1 (1)
- Diarrhea, number of AEs (135mg QW, G1, cycle 1): 0 (0)
- Dry skin, number of AEs (135mg QW, G1, cycle 1): 0 (0)
- Dysgeusia, number of AEs (135mg QW, G1, cycle 1): 0 (0)
- Fatigue, number of AEs (135mg QW, G1, cycle 1): 0 (0)
- Nausea, number of AEs (135mg QW, G1, cycle 1): 0 (0)
- Pruritus, number of AEs (135mg QW, G1, cycle 1): 1 (1)
- Rash (all rash terms collated), number of AEs (135mg QW, G1, cycle 1): 1 (1)
- Stomatitis, number of AEs (135mg QW, G1, cycle 1): 0 (0)
- Vomiting, number of AEs (135mg QW, G1, cycle 1): 0 (0)
- Dermatitis acneiform, number of AEs (150mg QW, G1, all cycles): 0 (0)
- Diarrhea, number of AEs (150mg QW, G1, all cycles): 0 (0)
- Dry skin, number of AEs (150mg QW, G1, all cycles): 0 (0)
- Dysgeusia, number of AEs (150mg QW, G1, all cycles): 0 (0)
- Fatigue, number of AEs (150mg QW, G1, all cycles): 0 (0)
- Nausea, number of AEs (150mg QW, G1, all cycles): 0 (0)
- Pruritus, number of AEs (150mg QW, G1, all cycles): 0 (0)
- Rash (all rash terms collated), number of AEs (150mg QW, G1, all cycles): 0 (0)
- Stomatitis, number of AEs (150mg QW, G1, all cycles): 0 (0)
- Vomiting, number of AEs (150mg QW, G1, all cycles): 2 (2)
- Dermatitis acneiform, number of AEs (150mg QW, G1, cycle 1): 0 (0)
- Diarrhea, number of AEs (150mg QW, G1, cycle 1): 0 (0)
- Dry skin, number of AEs (150mg QW, G1, cycle 1): 0 (0)
- Dysgeusia, number of AEs (150mg QW, G1, cycle 1): 0 (0)
- Fatigue, number of AEs (150mg QW, G1, cycle 1): 0 (0)
- Nausea, number of AEs (150mg QW, G1, cycle 1): 0 (0)
- Pruritus, number of AEs (150mg QW, G1, cycle 1): 0 (0)
- Rash (all rash terms collated), number of AEs (150mg QW, G1, cycle 1): 0 (0)
- Stomatitis, number of AEs (150mg QW, G1, cycle 1): 0 (0)
- Vomiting, number of AEs (150mg QW, G1, cycle 1): 2 (2)
- Anorexia, number of AEs (150mg QW, G2, all cycles): 0 (0)
- Dermatitis acneiform, number of AEs (150mg QW, G2, all cycles): 0 (0)
- Diarrhea, number of AEs (150mg QW, G2, all cycles): 0 (0)
- Dry skin, number of AEs (150mg QW, G2, all cycles): 0 (0)
- Dysgeusia, number of AEs (150mg QW, G2, all cycles): 0 (0)
- Fatigue, number of AEs (150mg QW, G2, all cycles): 0 (0)
- Nausea, number of AEs (150mg QW, G2, all cycles): 1 (1)
- Pruritus, number of AEs (150mg QW, G2, all cycles): 0 (0)
- Rash (all rash terms collated), number of AEs (150mg QW, G2, all cycles): 0 (0)
- Stomatitis, number of AEs (150mg QW, G2, all cycles): 0 (0)
- Vomiting, number of AEs (150mg QW, G2, all cycles): 0 (0)
- Anorexia, number of AEs (150mg QW, G2, cycle 1): 0 (0)
- Dermatitis acneiform, number of AEs (150mg QW, G2, cycle 1): 0 (0)
- Diarrhea, number of AEs (150mg QW, G2, cycle 1): 0 (0)
- Dry skin, number of AEs (150mg QW, G2, cycle 1): 0 (0)
- Dysgeusia, number of AEs (150mg QW, G2, cycle 1): 0 (0)
- Fatigue, number of AEs (150mg QW, G2, cycle 1): 0 (0)
- Nausea, number of AEs (150mg QW, G2, cycle 1): 1 (1)
- Pruritus, number of AEs (150mg QW, G2, cycle 1): 0 (0)
- Rash (all rash terms collated), number of AEs (150mg QW, G2, cycle 1): 0 (0)
- Stomatitis, number of AEs (150mg QW, G2, cycle 1): 0 (0)
- Vomiting, number of AEs (150mg QW, G2, cycle 1): 0 (0)
- Anorexia, number of AEs (150mg QW, G3, all cycles): 0 (0)
- Dermatitis acneiform, number of AEs (150mg QW, G3, all cycles): 0 (0)
- Diarrhea, number of AEs (150mg QW, G3, all cycles): 0 (0)
- Dry skin, number of AEs (150mg QW, G3, all cycles): 0 (0)
- Dysgeusia, number of AEs (150mg QW, G3, all cycles): 0 (0)
- Fatigue, number of AEs (150mg QW, G3, all cycles): 0 (0)
- Nausea, number of AEs (150mg QW, G3, all cycles): 0 (0)
- Pruritus, number of AEs (150mg QW, G3, all cycles): 0 (0)
- Rash (all rash terms collated), number of AEs (150mg QW, G3, all cycles): 3
- Stomatitis, number of AEs (150mg QW, G3, all cycles): 0 (0)
- Vomiting, number of AEs (150mg QW, G3, all cycles): 0 (0)
- Anorexia, number of AEs (150mg QW, G3, cycle 1): 0 (0)
- Dermatitis acneiform, number of AEs (150mg QW, G3, cycle 1): 0 (0)
- Diarrhea, number of AEs (150mg QW, G3, cycle 1): 0 (0)
- Dry skin, number of AEs (150mg QW, G3, cycle 1): 0 (0)
- Dysgeusia, number of AEs (150mg QW, G3, cycle 1): 0 (0)
- Fatigue, number of AEs (150mg QW, G3, cycle 1): 0 (0)
- Nausea, number of AEs (150mg QW, G3, cycle 1): 0 (0)
- Pruritus, number of AEs (150mg QW, G3, cycle 1): 0 (0)
- Stomatitis, number of AEs (150mg QW, G3, cycle 1): 0 (0)
- Vomiting, number of AEs (150mg QW, G3, cycle 1): 0 (0)
- Rash (all rash terms collated), number of AEs (150mg QW, G3, cycle 1, dose-limiting toxicity): 1
- Anorexia, number of AEs (200mg QW, G1, all cycles): 1 (1)
- Dermatitis acneiform, number of AEs (200mg QW, G1, all cycles): 0 (0)
- Diarrhea, number of AEs (200mg QW, G1, all cycles): 2 (2)
- Dry skin, number of AEs (200mg QW, G1, all cycles): 1 (1)
- Dysgeusia, number of AEs (200mg QW, G1, all cycles): 0 (0)
- Nausea, number of AEs (200mg QW, G1, all cycles): 4 (4)
- Stomatitis, number of AEs (200mg QW, G1, all cycles): 2 (2)
- Vomiting, number of AEs (200mg QW, G1, all cycles): 2 (2)
- Anorexia, number of AEs (200mg QW, G1, cycle 1): 1 (1)
- Dermatitis acneiform, number of AEs (200mg QW, G1, cycle 1): 0 (0)
- Diarrhea, number of AEs (200mg QW, G1, cycle 1): 2 (2)
- Dry skin, number of AEs (200mg QW, G1, cycle 1): 1 (1)
- Dysgeusia, number of AEs (200mg QW, G1, cycle 1): 0 (0)
- Nausea, number of AEs (200mg QW, G1, cycle 1): 4 (4)
- Stomatitis, number of AEs (200mg QW, G1, cycle 1): 2 (2)
- Vomiting, number of AEs (200mg QW, G1, cycle 1): 2 (2)
- Anorexia, number of AEs (200mg QW, G2, all cycles): 0 (0)
- Dermatitis acneiform, number of AEs (200mg QW, G2, all cycles): 0 (0)
- Diarrhea, number of AEs (200mg QW, G2, all cycles): 0 (0)
- Dry skin, number of AEs (200mg QW, G2, all cycles): 0 (0)
- Dysgeusia, number of AEs (200mg QW, G2, all cycles): 0 (0)
- Fatigue, number of AEs (200mg QW, G2, all cycles): 1 (1)
- Nausea, number of AEs (200mg QW, G2, all cycles): 1 (1)
- Rash (all rash terms collated), number of AEs (200mg QW, G2, all cycles): 4 (4)
- Stomatitis, number of AEs (200mg QW, G2, all cycles): 0 (0)
- Vomiting, number of AEs (200mg QW, G2, all cycles): 0 (0)
- Anorexia, number of AEs (200mg QW, G2, cycle 1): 0 (0)
- Dermatitis acneiform, number of AEs (200mg QW, G2, cycle 1): 0 (0)
- Diarrhea, number of AEs (200mg QW, G2, cycle 1): 0 (0)
- Dry skin, number of AEs (200mg QW, G2, cycle 1): 0 (0)
- Dysgeusia, number of AEs (200mg QW, G2, cycle 1): 0 (0)
- Fatigue, number of AEs (200mg QW, G2, cycle 1): 1 (1)
- Nausea, number of AEs (200mg QW, G2, cycle 1): 1 (1)
- Rash (all rash terms collated), number of AEs (200mg QW, G2, cycle 1): 4 (4)
- Stomatitis, number of AEs (200mg QW, G2, cycle 1): 0 (0)
- Vomiting, number of AEs (200mg QW, G2, cycle 1): 0 (0)
- Anorexia, number of AEs (200mg QW, G3, all cycles): 0 (0)
- Dermatitis acneiform, number of AEs (200mg QW, G3, all cycles): 1^c (1)
- Diarrhea, number of AEs (200mg QW, G3, all cycles): 0 (0)
- Dry skin, number of AEs (200mg QW, G3, all cycles): 0 (0)
- Dysgeusia, number of AEs (200mg QW, G3, all cycles): 0 (0)
- Fatigue, number of AEs (200mg QW, G3, all cycles): 0 (0)
- Nausea, number of AEs (200mg QW, G3, all cycles): 0 (0)
- Pruritus, number of AEs (200mg QW, G3, all cycles): 0 (0)
- Rash (all rash terms collated), number of AEs (200mg QW, G3, all cycles): 3^c (3)
- Stomatitis, number of AEs (200mg QW, G3, all cycles): 0 (0)
- Vomiting, number of AEs (200mg QW, G3, all cycles): 0 (0)
- Anorexia, number of AEs (200mg QW, G3, cycle 1): 0 (0)

Reference: article PMC4233149 (Clinical cancer research : an official journal of the …, 2014)
